Shown is part of a subset that was picked to be rich in hits.
Fibroblast inh: blocks proliferation of human lung fibroblasts. LL 47 human lung fibroblast viability, ATP luminescence; active compounds read low. 85,000 tested, 1.1% active. viability, % at 10 µM;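 active means viability at or below 50% in the single dose screen; inactive means viability above 50%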;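 further: compound exposure lasted 72 h before the ATP readout; 100% = median luminescence of untreated cell-only wells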
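Signal: luminescent ATP detection, CellTiter-Glo; assay system: LL 47 human lung fibroblasts; input: 1,150 cells/well; incubation: overnight cell rest, 72 h compound treatment at 37 °C; measure: % viability versus median cells-only luminescence; medium: IMEM growth medium with 15% fetal bovine serum; dosing: compound addition at 0.1% DMSO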
H69AR inhibit: blocks growth of human H69AR lung tumor cells; H69AR lung tumor viability, ATP luminescence, 72 h; active compounds read low; viability, % at 10 µM; 85,000 tested, 6% active; AID 598;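 active means viability at or below 40%; inactive means viability above 40%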;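 further: multidrug resistant small cell line overexpressing MRP-1 efflux transporter; 100% = mean luminescence of untreated control wells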
HCT116 bCat-KO: beta-catenin-lacking colon tumor cell growth suppression; AID 818; HCT116 beta-catenin knockout viability, CellTiter-Glo, 60 h; active compounds read low; viability, % at 10 µM; 140,000 tested, 1.5% active;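 active means viability at or under a set limit, the compound median less 4 SD, cut at about 6% in these data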;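 further: 0% = Hyamine 1622 control at 20 µM and 100% = untreated cell control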
HUVEC inhibit: blocks proliferation of human endothelial cells. HUVEC proliferation, CellTiter-Glo luminescence, 72 h; active compounds read low. viability, % at 10 µM (by protocol). 86,000 tested, 1.1% active;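 active means viability at or below 30%; inactive means viability above 30%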;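 further: 100% = median luminescence of DMSO-only cell control wells on each plate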
HCT116 PTEN-null: PTEN-deleted cell growth suppression; HCT116 PTEN-null viability, CellTiter-Glo, 60 h; active compounds read low; viability, % at 10 µM; 140,000 tested, 1.2% active; AID 827;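 active means viability at or below a set limit, 4 SD under the median of all tested compounds, cut at about 3.7% in these data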;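 further: PTEN knockout HCT116 line with beta catenin targeted HCT116 as companion control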
Starred values were filed as active, the others as inactive; · = no result given.

SMILES	Fibroblast inh	H69AR inhibit	HCT116 bCat-KO	HUVEC inhibit	HCT116 PTEN-null
O=C(NCCc1ccccn1)c1cc(-c2cccc3ccccc23)nc2ccccc12	·	·	87	·	77
Cc1ccc(CSCCNS(=O)(=O)c2ccc(C)cc2)cc1	·	·	97	·	91
Cc1nc([N+](=O)[O-])c(N2CCN(Cc3ccccc3)CC2)n1Cc1ccccc1	101	87	84	108	84
CC(C)CC(=O)NCCCCc1ccccc1	·	·	90	·	83
c1ccc(-n2ncc3c(NCc4ccc5c(c4)OCO5)ncnc32)cc1	87	87	83	89	86
Cc1ccc2c(c1)c(=O)c1c3n2CCN(C(=O)CCl)C3CC1 (stereo not given)	2.0*	1.5*	92	8.9*	93
CC(C)(C)C1CCc2c(sc(NC(=O)c3cccs3)c2C(N)=O)C1 (stereo not given)	23*	34*	68	88	62
O=C(Nc1cccc(-c2nc3ccccc3o2)c1)c1ccc(N2C(=O)C3C4C=CC(C4)C3C2=O)cc1 (stereo not given)	73	39*	53	58	47
COc1ccc(-n2ncc3c(NCc4ccc5c(c4)OCO5)ncnc32)cc1	68	6.2*	88	66	86
CCOC(=O)c1cc[n+](CC(=O)c2ccc(F)cc2)cc1	·	·	102	·	99
Cc1cc(C)c(-c2noc(C(=O)OC(C)(C)C)c2C(=O)OC(C)(C)C)c(C)c1	·	·	97	·	·
Nc1c2c(nc3ccc(Br)cc13)N(Cc1ccccc1)CC2	·	·	86	·	86
COc1ccc(C)cc1NS(=O)(=O)c1ccc(Br)s1	88	22*	86	61	70
COc1ccc(N(C(=O)c2ccco2)S(=O)(=O)c2ccccc2)cc1	·	·	82	·	72
O=C(c1ccccc1)N1CCN(C2c3cccc4cccc(c34)C2NS(=O)(=O)c2ccccc2)CC1 (stereo not given)	96	76	71	84	61
COC(=O)c1ccccc1NC(=O)c1c(O)c2cccc3c2n(c1=O)CCC3	104	105	·	116	·
Cc1ccc2c(c1)c1c3n2CCN(C(=O)CN2CCN(C)CC2)C3CCC1 (stereo not given)	63	92	1.0*	23*	0.8*
O=C(/C=C/c1ccccc1)N1CCN(c2ccc([N+](=O)[O-])c(N3CCOCC3)c2)CC1	·	·	72	·	80
Cc1cccc(N2CCN(C(=O)c3ccc(Cl)c(S(=O)(=O)NCc4ccco4)c3)CC2)c1C	68	21*	10	55	9
Cc1ccc2nc(N(CCN(C)C)C(=O)/C=C/c3cccs3)sc2c1	·	·	78	·	80
CCOC(=O)c1c(C)[nH]c(C(=O)COC(=O)C2(C)CC2(Cl)Cl)c1C (stereo not given)	107	79	82	86	75
COc1ccc(/C=C(/NC(=O)c2ccccc2)c2nc3ccccc3[nH]2)cc1OC	·	·	86	·	98
CC1(C)SC(=S)N(NC(=O)Nc2cccc3ccccc23)C1N(O)C(=O)Nc1ccccc1 (stereo not given)	·	·	59	·	59
COc1ccc(CCNC(=O)Cn2c(=O)cnc3ccccc32)cc1	62	25*	35	60	43
Cc1ccc(C)c(NC(=S)NC(NC(=O)OCc2ccccc2)C(Cl)(Cl)Cl)c1 (stereo not given)	·	·	84	·	92
SMILES	Fibroblast inh	H69AR inhibit	HCT116 bCat-KO	HUVEC inhibit	HCT116 PTEN-null
COc1ccc(C(=O)Nc2cccc(C)c2)cc1S(=O)(=O)N1CCOCC1	99	90	78	92	91
Cn1c(C(=O)Nc2ccc3c(c2)OCCO3)cc2c(=O)n(C)c3ccccc3c21	104	21*	66	50	58
N/C(Cc1ccc([N+](=O)[O-])cc1)=N\OC(=O)c1ccc2ccccc2c1	74	66	76	24*	78
COc1ccc(OC(C)C(=O)N2CCC(C)CC2)cc1 (stereo not given)	109	98	87	108	96
Cc1cc(C)c2nc(C(F)(F)F)c(C#N)c(N)c2c1	95	40*	84	41	101
COC(=O)C1=C(C)NC(=O)NC1c1ccc(OCC(=O)N2CCCCC2)cc1 (stereo not given)	99	93	99	96	91
Cc1sc2nc(SCC(=O)NCc3ccco3)n(Cc3ccccc3)c(=O)c2c1C	90	3.1*	63	30*	64
CCc1ccc(NC(=O)CSc2nc3cc(C(=O)OC)ccc3c(=O)n2CC2CCCO2)cc1 (stereo not given)	36*	3.5*	48	48	8
COc1ccc(C(CCNCc2ccccc2)c2ccc(F)cc2)cc1 (stereo not given)	·	·	2.0*	·	2.4*
COc1cc(CNC2CCCC2)cc(Cl)c1OCc1ccc(F)cc1	·	·	48	·	64
CN(C)c1ccc2c(c1)OC(N)=C(C#N)C2c1cccc(F)c1 (stereo not given)	55	25*	10	31	9
CCOc1cc(C(=O)N2CCN(c3ccc(C(C)=O)cc3)CC2)cc(OCC)c1OCC	100	38*	86	93	95
Cc1c(CCC(C)C)c(-n2ccnc2C)n2c(nc3ccccc32)c1C#N	100	23*	72	105	74
Cc1nn(-c2nc3ccccc3s2)c(N)c1-c1ccccc1	98	88	91	110	95
CCOc1cccc(C(=O)Nc2cccc(C(=O)NCC(C)C)c2)c1	·	·	95	·	94
O=C(Cc1cccs1)Nc1ccc(Cl)cc1	100	99	88	99	87
FC(F)(F)c1cc(-c2ccco2)nc(N2CCN(c3ccccc3)CC2)n1	90	70	84	97	76
COc1ccc(C(=O)OCC(=O)c2cc(OC)ccc2OC)c(OC)c1	104	92	0.6*	103	0.8*
O=C1c2ccccc2NC(c2ccc(Cl)cc2Cl)N1O (stereo not given)	72	·	3.5*	80	8
CCc1nnc2n1N=C(c1ccc(OC)cc1)CS2	86	19*	66	73	68
COc1cccc(N2CC(O)=C(c3nc4ccccc4c(=O)[nH]3)C2=N)c1	66	29*	18	62	17
Cc1ccc(-c2nc3ccccc3[nH]2)cc1NC(=O)c1sc2cc(Cl)ccc2c1Cl	·	·	101	·	102
CC(C)C(=O)Nc1cccc(C(=O)Nc2nnc(C(C)(C)C)s2)c1	100	70	109	108	102
CC(NC(=O)c1ccccc1)c1nc2ccccc2n1Cc1ccccc1F (stereo not given)	92	12*	76	103	66
CCCCNS(=O)(=O)c1ccc(NC(=O)c2c(-c3ccccc3Cl)noc2C)cc1	71	33*	14	69	15
CCOC(=O)c1ccc(NC(=O)CSc2nc(NC(=O)c3ccccc3)c3c(C)c(C)oc3n2)cc1	97	22*	81	93	66
O=C(COC(=O)C1COc2ccccc2O1)Nc1ccc2c(c1)CCC2 (stereo not given)	104	100	95	101	98
S=C(Nc1ccccc1)Nc1nc2ccccc2n1CCOc1ccc(Cl)cc1	·	·	1.1*	·	0.9*

Screening data deposited in PubChem BioAssay by SRMLSC.
